Assays:
AoiQ-FDH [1] = test: flavin reductase activity, NADH consumption; type: biochemical, Aspergillus oryzae; conditions: no flavin reductase added; copurified FAD
Method in brief: (§1)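 Enzyme is the FDH domain of AoiQ, expressed as a standalone protein apart from its methyltransferase domain. Flavin reductase activity was followed by consumption of NADH or NADPH, with no exogenous flavin reductase added. Steady-state KM, kcat and kcat/KM were reported for each nicotinamide cofactor.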

AoiQ-FDH [2] = test: flavin reductase activity, NADPH consumption; type: biochemical, Aspergillus oryzae; conditions: no flavin reductase added; copurified FAD
Method in brief: as §1

NC(=O)C1=CN([C@@H]2O[C@H](COP(=O)(O)OP(=O)(O)OC[C@H]3O[C@@H](n4cnc5c(N)ncnc54)[C@H](O)[C@@H]3O)[C@@H](O)[C@H]2O)C=CC1 [NADH]
Km (AoiQ-FDH [1]): 43.5 ± 3.6 µM

NC(=O)C1=CN([C@@H]2O[C@H](COP(=O)(O)OP(=O)(O)OC[C@H]3O[C@@H](n4cnc5c(N)ncnc54)[C@H](OP(=O)(O)O)[C@@H]3O)[C@@H](O)[C@H]2O)C=CC1 [NADPH]
Km (AoiQ-FDH [2]): 30.5 ± 6 µM

From PMC8434754 (Journal of the American Chemical Society, 2021)
